Measurements from different studies.
Protocols differ between the studies behind these lines.
Target: Cholinesterase (BCHE, Equus caballus, UniProt P81908)
Read-out: enzyme activity
Action: inhibitor

Structure (SMILES) | technique | IC50 [µM]
CC=C1[C@H]2C=C(C)C[C@]1(N)c1cc(C)c(=O)[nH]c1C2 | Ellman | 486
CCOc1ccc(C=NNC(=S)NCC(=O)c2ccc(Cl)cc2Cl)cc1 | Ellman | 331
CC(=O)N1CCN(c2nccc(NCCc3ccccc3)n2)CC1 |  | > 100
C#CCN(C)c1nc(NCCCCC2CCN(Cc3ccccc3)CC2)c(C#N)c(-c2ccccc2)c1C#N | Ellman | 0.22
O=C(NCCCNc1c2c(nc3ccccc13)CCCC2)c1ccccc1O | Ellman | 0.129
CCOc1ccc(C=NNC(=S)NCC(=O)c2cccc(C)c2)cc1 | Ellman | 300
C#CCNc1nc(NCCCCC2CCN(Cc3ccccc3)CC2)c(C#N)cc1C#N | Ellman | 0.511
CC=C1[C@H]2C=C(C)C[C@]1(N)c1ccc(OC)nc1C2 | Ellman | 904
CCOc1ccc(C=NNC(=S)NCC(=O)c2ccc(-c3ccccc3)cc2)cc1 | Ellman | 501
CC=C1[C@H]2C=C(C)C[C@]1(N)c1cc(CC)c(=O)[nH]c1C2 | Ellman | 60.4
CC(C)(C)OC(=O)N1CCN(c2nccc(NCc3ccccc3)n2)CC1 |  | > 100
